Our source for the activation, potentiation and outcome values is PubChem BioAssay.

The nature of experiment [1]: nonspecific flux increase, KCNQ1-free cells – parental CHO cells, counter-screen for KCNQ1 potentiator project (AID 493006;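 active = duplicate-averaged activation above buffer control mean plus 5 SD of those controls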;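 as to activation: fluorescence ratio of max minus min over baseline after K+ and Tl+ depolarization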). The settings on record: parental CHO-K1 cells, FluxOR thallium flux, at 10 µM; hits give high values. Put shortly:
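Material: untransfected host CHO-K1 cells with FluxOR thallium dye. Timing: overnight 37 °C plating, 90 min RT dye, 20 min compound. Detection: kinetic FluxOR fluorescence, 10 s baseline, 110 s after stimulus. Read-out basis: max-minus-min fluorescence over baseline, percent of buffer-to-R-L3 span. Replicates: duplicate wells per compound, percent values averaged.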

The target of experiment [2] is Potassium voltage-gated channel subfamily KQT member 1 (Homo sapiens) (UniProt P51787). Briefly: enhancement of KCNQ1 channel thallium flux – FluxOR thallium flux, CHO cells, duplicates, confirmation (AID 493007;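 active = potentiation averaged over duplicate wells exceeding buffer-only control mean by more than 3 SD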;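 as to outcome: cells depolarized by a potassium plus thallium sulfate stimulus after compound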). The settings on record: KCNQ1 cell line, FluxOR thallium flux fluorescence, at 10 µM; hits give high values, % of reference activator effect, buffer zero. The procedure, abridged:
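Test system – KCNQ1-expressing CHO cell line · Incubation – FluxOR dye loading 90 min, compound exposure 20 min, room temperature · Detection – FluxOR Tl+ flux fluorescence, 10 s baseline plus 110 s recording · Controls – buffer-only wells as 0% and R-L3 activator as 100%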

For experiment [3], the target named is Potassium voltage-gated channel subfamily KQT member 2 (Rattus norvegicus) (UniProt O88943). In words: KCNQ2 thallium flux enhancement – KCNQ2-CHO-K1 cells, selectivity assay for KCNQ1 potentiator project (AID 493009;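 active = mean duplicate potentiation above the buffer control mean plus 5 SD of buffer wells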;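 also: assay conditions were tuned for KCNQ1 rather than KCNQ2 modulators; signal is max minus min fluorescence divided by baseline after thallium stimulus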). The following applies: FluxOR thallium flux fluorescence, at 10 µM; hits give high values, scaled: buffer 0, activator control 100.
The target of experiment [4] is Potassium voltage-gated channel subfamily KQT member 1 (Homo sapiens) (UniProt P51787). In words: KCNQ1 activators by electrophysiology – IonWorks patch clamp, KCNQ1-CHO cells, orthogonal assay for KCNQ1 potentiator project, confirmation (AID 493184). The settings on record: automated patch clamp current, at 10 µM; hits give high values. The procedure, abridged:
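Read-out: Percent current increase versus pre-compound level | Assay system: CHO cells carrying KCNQ1 | Measured by: Automated perforated-patch electrophysiology | Medium: External bath solution at pH 7.4 | Dosing: One dose, 10 µM final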
A general note: In patch-clamp work, channel activity is measured electrically.

Active and inactive are the calls of the source.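 The calls were made as follows, unless noted: active = current rise at least 3 SD above the untreated control mean in each of two repeat wells; inactive = the rest.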

Potassium voltage-gated channel subfamily KQT member 1 (Homo sapiens), sequence (P51787 whole entry, looked up): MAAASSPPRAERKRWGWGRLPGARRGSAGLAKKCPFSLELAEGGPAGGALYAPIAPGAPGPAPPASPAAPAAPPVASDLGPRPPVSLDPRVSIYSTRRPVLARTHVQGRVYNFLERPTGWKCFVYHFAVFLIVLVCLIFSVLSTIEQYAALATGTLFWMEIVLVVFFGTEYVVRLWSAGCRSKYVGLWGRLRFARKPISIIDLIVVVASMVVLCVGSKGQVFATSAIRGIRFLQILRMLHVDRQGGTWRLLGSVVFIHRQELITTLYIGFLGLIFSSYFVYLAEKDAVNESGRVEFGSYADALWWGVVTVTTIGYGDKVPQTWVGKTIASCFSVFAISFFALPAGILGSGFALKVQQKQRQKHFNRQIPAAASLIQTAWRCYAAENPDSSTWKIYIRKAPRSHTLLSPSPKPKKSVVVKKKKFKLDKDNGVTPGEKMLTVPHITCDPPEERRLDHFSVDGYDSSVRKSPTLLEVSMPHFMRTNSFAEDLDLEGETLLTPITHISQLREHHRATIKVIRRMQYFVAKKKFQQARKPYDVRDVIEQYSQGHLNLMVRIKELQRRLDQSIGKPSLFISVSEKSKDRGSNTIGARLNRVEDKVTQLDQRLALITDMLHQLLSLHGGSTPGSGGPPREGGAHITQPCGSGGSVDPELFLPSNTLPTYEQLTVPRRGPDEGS
Potassium voltage-gated channel subfamily KQT member 2 (Rattus norvegicus), sequence (O88943 whole entry, looked up): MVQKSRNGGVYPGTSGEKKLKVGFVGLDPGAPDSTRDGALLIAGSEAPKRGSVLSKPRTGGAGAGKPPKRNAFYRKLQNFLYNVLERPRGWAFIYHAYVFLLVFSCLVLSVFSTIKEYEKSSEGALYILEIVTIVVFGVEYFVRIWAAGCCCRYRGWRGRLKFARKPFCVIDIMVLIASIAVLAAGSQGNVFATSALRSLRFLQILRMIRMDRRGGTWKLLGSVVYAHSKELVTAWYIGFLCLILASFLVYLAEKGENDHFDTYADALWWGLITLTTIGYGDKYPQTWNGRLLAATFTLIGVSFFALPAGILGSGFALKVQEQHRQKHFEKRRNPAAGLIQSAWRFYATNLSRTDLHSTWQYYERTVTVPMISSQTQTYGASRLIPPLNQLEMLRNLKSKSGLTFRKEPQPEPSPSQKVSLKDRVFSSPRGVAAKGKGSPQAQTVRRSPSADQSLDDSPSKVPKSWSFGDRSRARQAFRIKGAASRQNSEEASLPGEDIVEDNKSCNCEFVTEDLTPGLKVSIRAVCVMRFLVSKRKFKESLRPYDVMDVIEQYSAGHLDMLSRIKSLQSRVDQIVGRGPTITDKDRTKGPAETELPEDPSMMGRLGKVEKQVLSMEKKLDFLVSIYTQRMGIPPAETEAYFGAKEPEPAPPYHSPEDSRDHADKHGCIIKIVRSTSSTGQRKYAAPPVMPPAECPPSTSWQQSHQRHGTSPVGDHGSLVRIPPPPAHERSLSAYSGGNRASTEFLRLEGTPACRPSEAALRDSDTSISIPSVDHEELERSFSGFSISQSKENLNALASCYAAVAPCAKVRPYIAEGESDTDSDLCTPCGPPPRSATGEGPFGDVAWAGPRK

Take `CCCCCCCCCCCCC/C=C/[C@@H](O)[C@@H](N)CO`: in experiment [1], the activation is 406% (active). For the same molecule, the values for the potentiation in experiment [2] and in experiment [3] were 218% (active) and 414% (active), respectively. For the same molecule, the result in experiment [4] was inactive.

As for `O=C(COc1ccc(Cl)cc1)NNC(=O)C(=O)NC1CCCCC1`, the outcome in experiment [1], in experiment [2] and in experiment [4] was inactive. Besides, in experiment [3], the potentiation is 158% (active).

For the molecule `Oc1c(Br)cc(Br)cc1C=Nc1ccc2c(c1)OCCO2`, the activation in experiment [1] is 159% (active). The result in experiment [2], in experiment [3] and in experiment [4] was inactive.

Consider `Cn1c(=O)nc2n(Cc3ccccc3)c3ccccc3cc-2c1=O`, for which the outcome in experiment [1], in experiment [2], in experiment [3] and in experiment [4] was inactive.

Take `O=C(NC(=S)N1CCc2ccccc21)c1ccco1`: the activation in experiment [1] was 198% (active). Further, the potentiation in experiment [2] was 49.5% (active); in experiment [3], 226% (active). The outcome in experiment [4] was inactive.

For `COc1ccc(C(=O)O/N=C(\N)Cc2ccc(Cl)cc2Cl)cc1OC`, the result in experiment [1], in experiment [2], in experiment [3] and in experiment [4] was inactive.

In the case of `CCN(CC)CCn1c(OC)cc(=O)[nH]c1=O`, the result in experiment [1], in experiment [2], in experiment [3] and in experiment [4] was inactive.

As for `Cc1ccc(-c2csc(=S)[nH]2)cc1`, the activation in experiment [1] is 628% (active). The potentiation was 189% (active) in experiment [2] and 643% (active) in experiment [3]. Further, the result in experiment [4] was inactive.

Take `CC(C)c1nc2n[nH]c(N)c2c2c1CSC(C)(C)C2`: the result in experiment [1], in experiment [3] and in experiment [4] was inactive. For the same molecule, in experiment [2], the potentiation is 31.5% (active).

With `Cn1c(=NC(=O)c2ccco2)sc2cccc(F)c21`, the outcome in experiment [1], in experiment [2], in experiment [3] and in experiment [4] was inactive.

Turning to `CCN(Cc1cc2cc(OC)ccc2[nH]c1=O)C(=O)c1ccncc1`, the outcome in experiment [1], in experiment [2], in experiment [3] and in experiment [4] was inactive.

Consider `CCn1c(O)c(N=NC2=NC(=O)CS2)c2ccccc21`, for which the result in experiment [1], in experiment [2] and in experiment [4] was inactive. Besides, the potentiation in experiment [3] was 145% (active).

Turning to `O=C(CNCC1CCCCC1)Nc1ccc(OC(F)(F)F)cc1`, the result in experiment [1], in experiment [2], in experiment [3] and in experiment [4] was inactive.

Turning to `CC(/C=C1\SC(=S)N(c2ccc(C(=O)O)cc2)C1=O)=C\c1ccccc1`, the outcome in experiment [1], in experiment [2], in experiment [3] and in experiment [4] was inactive.

Turning to `CCn1ncc(CN2CCC(C(=O)Nc3cccc(-c4cccc(F)c4)c3)CC2)c1C`, the outcome in experiment [1], in experiment [2], in experiment [3] and in experiment [4] was inactive.

Turning to `Cn1ncc2c(O/N=C(\N)c3ccc(C(C)(C)C)cc3)ncnc21`, the result in experiment [1], in experiment [2], in experiment [3] and in experiment [4] was inactive.

In the case of `COC(=O)c1sccc1NC(=O)CSc1ccccc1NS(=O)(=O)c1ccc(Cl)cc1`, the result in experiment [1], in experiment [3] and in experiment [4] was inactive. Also, the potentiation in experiment [2] is 17.5% (active).

Consider `C/C(=N\NC(=O)C(C)Sc1ccccc1)c1ccc([N+](=O)[O-])cc1` (stereo not drawn), for which the result in experiment [1], in experiment [2], in experiment [3] and in experiment [4] was inactive.

Consider `COCCCNC(=O)CC(NS(=O)(=O)c1ccc(F)cc1)c1ccc(OC)cc1` (stereo not drawn), for which the result in experiment [1], in experiment [2], in experiment [3] and in experiment [4] was inactive.

As for `CC(C)Cn1c(=S)[nH]c2cc(Cl)ccc21`, in experiment [1], the activation is 196% (active). The figures for the potentiation in experiment [2] and in experiment [3] were 70.5% (active) and 225% (active), respectively. The result in experiment [4] was inactive.

On to `C/C(=N\NC(=O)c1cc2ccccc2cc1O)c1cc2ccccc2o1`, for which the activation in experiment [1] was 706% (active). The potentiation in experiment [2] was 478% (active); in experiment [3], 746% (active). Besides, the outcome in experiment [4] was inactive.

On to `COc1ccc(N2CCN(CC(=O)Nc3nc(C)cs3)CC2)cc1`, for which the outcome in experiment [1], in experiment [2], in experiment [3] and in experiment [4] was inactive.

Turning to `CC1CCCCN1C(=S)NC(=O)c1cccs1` (stereo not drawn), the result in experiment [1], in experiment [2], in experiment [3] and in experiment [4] was inactive.

On to `Cc1nn2c(NCc3ccccn3)cc(C(C)C)nc2c1-c1ccccc1`, for which the outcome in experiment [1], in experiment [2], in experiment [3] and in experiment [4] was inactive.

With `Cc1nn(C)c(C(=O)NC(=S)Nc2ccc([N+](=O)[O-])cc2)c1Cl`, in experiment [1], the activation was 166% (active). Further, the potentiation in experiment [2] is 72% (active); in experiment [3], 196% (active). The result in experiment [4] was inactive.

Regarding `Cc1c(-c2ccccc2)sc2nc[nH]c(=S)c12`, the activation in experiment [1] is 307% (active). For the same molecule, the potentiation in experiment [2] is 130% (active); in experiment [3], 304% (active). In experiment [4], the outcome was inactive.

As to `COc1ccc(CN(C)C(=O)c2cccc(NS(=O)(=O)c3ccccc3)c2)cc1F`, the result in experiment [1], in experiment [2], in experiment [3] and in experiment [4] was inactive.

Take `Fc1ccccc1/C=N/NC(=S)Nc1ccc(Cl)cc1Cl`: the outcome in experiment [1], in experiment [3] and in experiment [4] was inactive. Moreover, the potentiation in experiment [2] was 66.5% (active).

With `Cc1ccc(C(=O)N/N=C(/CC(=O)c2cccs2)C(F)(F)F)cc1`, the activation in experiment [1] was 234% (active). Moreover, the potentiation in experiment [2] is 66.5% (active); in experiment [3] it was 246% (active). Besides, in experiment [4], the outcome was inactive.

On to `Cc1ccc(NC2=C(NC(=O)c3ccccc3)C(=O)c3ccccc3C2=O)cc1Cl`, for which the result in experiment [1], in experiment [2], in experiment [3] and in experiment [4] was inactive.

In the case of `Cc1ccc(Sc2ccc(CN3CCCC3)cc2[N+](=O)[O-])cc1`, the result in experiment [1], in experiment [2], in experiment [3] and in experiment [4] was inactive.

On to `Cc1cccc(C(=O)NC(=S)N2CCc3ccccc3C2)c1`, for which the activation in experiment [1] is 197% (active). The potentiation is 99% (active) in experiment [2] and 256% (active) in experiment [3]. For the same molecule, the result in experiment [4] was inactive.
